One data set relates to MCF-7. Description: MTT anti-proliferative assay, MCF-7. In kind it is cell-based, human.
The subject of another data set is A549. Description: MTT anti-proliferative assay, A549. In kind it is cell-based, human. For orientation: Tetrazolium dyes change colour on reduction, which living cells bring about.
Another data set relates to WI-38. Nature of the data set: Safety assay. The settings on record: for IC50: Homo sapiens, WI-38, read-out: Cell lines IC50 WI-38.
In a further data set the target is EGFR^WT (Homo sapiens, UniProt P00533). Nature of the data set: EGFR^WT kinase inhibition. Format: biochemical.
For data set [1], the system named is A549 cells. Nature of the data set: Apoptosis analysis, Annexin-V/propidium iodide staining. In kind it is cell-based, human. The settings on record: A549, 17.79 µM, 72 h. The method, boiled down: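 Annexin-V-FITC/propidium iodide double staining of A549 cells exposed to the test compound (17.79 μM, 72 h), analysed by flow cytometry.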
For data set [2], the system named is A549 cells. Nature of the data set: Cell cycle analysis by flow cytometry. Format: cell-based, human. The settings on record: A549, 17.79 µM, 72 h. The method, boiled down: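 A549 cells were exposed to the test compound at 17.79 μM for 72 h, with untreated A549 cells as comparator. Cell-cycle distribution was read by flow cytometry as the percentage of the population in Sub-G1, G1, S and G2/M phases.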

Another data set has as its target EGFR^T790M (Homo sapiens, UniProt P00533, T790M). Description: EGFR^T790M kinase inhibition. Format: biochemical.
A further data set deals with BAX and Bcl-2 genes. Description: BAX and Bcl-2 gene expression by quantitative RT-PCR. Format: cell-based, human. The note with it: A549, 17.79 µM, 72 h.
The mark [3] stands for this setting: Homo sapiens, MCF7, read-out: Cell lines IC50 MCF-7.
Setting [4] is: Homo sapiens, A549, read-out: Cell lines IC50 A549.

Several values for one entry are separate records, joined by “and”; a condition that tells them apart may be missing. Equal values may be shown once. Read-outs that look alike come from different tables or passages of the source.

Sequence of EGFR^WT (P00533 25-1210): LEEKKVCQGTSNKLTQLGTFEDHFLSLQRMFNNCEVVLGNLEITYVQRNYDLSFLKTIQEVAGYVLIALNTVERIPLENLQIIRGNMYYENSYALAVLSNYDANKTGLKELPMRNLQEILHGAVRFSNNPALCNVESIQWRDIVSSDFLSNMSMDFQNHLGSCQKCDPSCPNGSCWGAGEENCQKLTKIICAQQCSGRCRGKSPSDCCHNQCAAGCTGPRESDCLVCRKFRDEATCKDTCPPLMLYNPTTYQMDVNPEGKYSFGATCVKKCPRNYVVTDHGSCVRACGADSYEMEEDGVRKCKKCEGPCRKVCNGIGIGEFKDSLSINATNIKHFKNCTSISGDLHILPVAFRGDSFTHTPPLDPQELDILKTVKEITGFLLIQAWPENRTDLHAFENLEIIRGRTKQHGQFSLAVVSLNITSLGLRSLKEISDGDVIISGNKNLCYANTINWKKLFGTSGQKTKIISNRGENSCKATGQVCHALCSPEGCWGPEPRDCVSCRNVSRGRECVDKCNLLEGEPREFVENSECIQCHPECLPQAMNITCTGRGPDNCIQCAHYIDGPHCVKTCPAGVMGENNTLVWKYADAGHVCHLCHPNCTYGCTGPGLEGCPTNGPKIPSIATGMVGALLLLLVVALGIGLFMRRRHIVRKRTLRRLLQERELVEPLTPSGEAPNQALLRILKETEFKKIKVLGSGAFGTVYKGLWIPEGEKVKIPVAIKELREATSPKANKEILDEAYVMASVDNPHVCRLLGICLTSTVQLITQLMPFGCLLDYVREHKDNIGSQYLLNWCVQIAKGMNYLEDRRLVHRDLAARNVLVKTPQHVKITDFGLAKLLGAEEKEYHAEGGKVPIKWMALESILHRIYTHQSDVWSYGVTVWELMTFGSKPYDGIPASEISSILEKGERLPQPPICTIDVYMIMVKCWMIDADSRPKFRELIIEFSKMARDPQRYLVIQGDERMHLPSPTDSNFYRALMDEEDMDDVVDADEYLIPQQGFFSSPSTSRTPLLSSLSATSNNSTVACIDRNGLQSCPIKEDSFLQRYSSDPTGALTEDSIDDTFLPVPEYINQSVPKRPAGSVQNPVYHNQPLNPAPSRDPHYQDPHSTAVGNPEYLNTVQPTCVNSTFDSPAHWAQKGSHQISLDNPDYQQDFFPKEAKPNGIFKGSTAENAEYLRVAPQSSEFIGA
Sequence of EGFR^T790M (P00533 25-1210 T790M): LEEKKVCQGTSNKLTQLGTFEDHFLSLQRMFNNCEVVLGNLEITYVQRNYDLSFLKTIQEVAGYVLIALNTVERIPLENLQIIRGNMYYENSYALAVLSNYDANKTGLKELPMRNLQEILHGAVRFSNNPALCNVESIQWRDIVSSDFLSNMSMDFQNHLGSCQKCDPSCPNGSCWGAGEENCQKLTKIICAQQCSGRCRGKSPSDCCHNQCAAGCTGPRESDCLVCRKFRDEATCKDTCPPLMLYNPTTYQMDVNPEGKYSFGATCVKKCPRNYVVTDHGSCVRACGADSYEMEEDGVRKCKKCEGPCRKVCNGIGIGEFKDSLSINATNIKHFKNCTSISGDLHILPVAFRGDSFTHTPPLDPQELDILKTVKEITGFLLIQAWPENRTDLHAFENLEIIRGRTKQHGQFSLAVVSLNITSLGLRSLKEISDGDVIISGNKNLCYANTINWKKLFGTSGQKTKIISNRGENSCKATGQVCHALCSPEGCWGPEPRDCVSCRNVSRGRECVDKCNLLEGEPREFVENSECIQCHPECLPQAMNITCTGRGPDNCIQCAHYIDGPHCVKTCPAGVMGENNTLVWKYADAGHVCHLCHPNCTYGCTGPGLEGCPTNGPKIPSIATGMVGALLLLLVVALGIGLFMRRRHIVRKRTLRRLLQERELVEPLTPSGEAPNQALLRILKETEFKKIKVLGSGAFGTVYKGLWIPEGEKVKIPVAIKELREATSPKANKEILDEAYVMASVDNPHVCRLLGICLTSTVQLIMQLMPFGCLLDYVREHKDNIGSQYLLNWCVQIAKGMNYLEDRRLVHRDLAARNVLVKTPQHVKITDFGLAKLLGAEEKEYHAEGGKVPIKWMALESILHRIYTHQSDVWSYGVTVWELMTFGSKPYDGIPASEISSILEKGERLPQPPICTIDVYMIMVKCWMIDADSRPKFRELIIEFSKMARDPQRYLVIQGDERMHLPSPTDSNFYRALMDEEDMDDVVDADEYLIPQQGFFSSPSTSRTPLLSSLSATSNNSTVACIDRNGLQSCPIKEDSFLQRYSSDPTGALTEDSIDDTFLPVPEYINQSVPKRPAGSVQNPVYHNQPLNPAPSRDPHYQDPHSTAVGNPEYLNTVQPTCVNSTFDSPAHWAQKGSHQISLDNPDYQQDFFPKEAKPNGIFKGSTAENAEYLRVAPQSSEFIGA

Broadly, the IC50 is the concentration at which inhibition is half-maximal. As to `CC1CCc2c(sc3ncnc(NNC(N)=S)c23)C1` (centres unmarked) [7a, 2–(7-Methyl-5,6,7,8-tetrahydro[1]benzothieno[2,3-d]pyrimidin-4-yl)hydrazine carbothioamide], the IC50 with MCF-7 (setting [3]) is 35.7 µM; with A549 (setting [4]), 28.7 µM.
The matching figures for `CC1CCc2c(sc3ncnc(Nc4ccc(N)cc4)c23)C1` (centres unmarked) [5d, N^1-(7-Methyl-5,6,7,8-tetrahydro[1]benzothieno[2,3-d]pyrimidin-4-yl)benzene-1,4-diamine]: 35.5 µM and 34.8 µM.
Take `C#Cc1cccc(Nc2ncnc3cc(OCCOC)c(OCCOC)cc23)c1` [Erlotinib, reference compound]: the IC50 with WI-38 was 28.5 µM; in the data set on MCF-7 (setting [3]) it was 14.3 µM; with A549 (setting [4]) it was 4.18 µM.
Regarding `COc1ccc(Nc2ncnc3sc4c(c23)CCC(C)C4)cc1` (centres unmarked) [5c, N-(4-Methoxyphenyl)-7-methyl-5,6,7,8-tetrahydrobenzo[4,5]thieno[2,3-d]pyrimidin-4-amine], the IC50 in the data set on MCF-7 (setting [3]) was 30 µM; with A549 (setting [4]) it was 27.1 µM.
As to `CC1CCc2c(sc3ncnc(Nc4ccc(S(N)(=O)=O)cc4)c23)C1` (centres unmarked) [5f, 4-((7-Methyl-5,6,7,8-tetrahydrobenzo[4,5]thieno[2,3-d]pyrimidin-4-yl)amino)benzene sulphonamide], the IC50 against EGFR^WT was determined as 35.6 nM; in the data set on MCF-7 (setting [3]) it was 21.4 µM; with A549 (setting [4]), 17.5 µM.
Regarding `CC1CCc2c(sc3ncnc(NN)c23)C1` (centres unmarked) [7b, 4-Hydrazinyl-7-methyl-5,6,7,8-tetrahydro[1]benzothieno[2,3-d]pyrimidine], the values for the IC50 with MCF-7 (setting [3]) and in the data set with A549 (setting [4]) were 23.7 µM and 18.4 µM, respectively.
Turning to “N-((7-Methyl-5,6,7,8-tetrahydro[1]benzothieno[2,3-d]pyrimidin-4-yl)methyl) aniline [compound 6]”, the IC50 in the data set with MCF-7 (read-out: Cell lines IC50 MCF-7, MTT, mean of three experiments) came out at 26.6 µM; in the data set with A549 (read-out: Cell lines IC50 A549, MTT, mean of three experiments), 21.2 µM.
For the molecule `CC1CCc2c(sc3ncnc(Nc4ccc(Cl)cc4)c23)C1` (centres unmarked) [5a, N-(4-Chlorophenyl)-7-methyl-5,6,7,8-tetrahydrobenzo[4,5]thieno[2,3-d]pyrimidin-4-amine], the IC50 with MCF-7 (setting [3]) was found to be 29.3 µM; in the data set with A549 (setting [4]) it was 20.6 µM.
Take `CC1CCc2c(sc3ncnc(Nc4ccccc4F)c23)C1` (centres unmarked) [5b, N-(2-Fluorophenyl)-7-methyl-5,6,7,8-tetrahydrobenzo[4,5]thieno[2,3-d]pyrimidin-4-amine]: in the data set on A549 cells [1], the “Apoptosis Early (right bottom)” value was 17.84% and 17.84 ± 3.68%; the “Apoptosis Late (right top)” value is 45.71% and 45.71 ± 5.77 %; the “Necrosis (left top)” value stood at 2.12 ± 0.11; the “Viable (left bottom)” value is 34.33 ± 2.20. Moreover, the IC50 against EGFR^WT was 37.2 nM. In the data set with WI-38, the IC50 turned out to be 70.1 µM. Further, in the data set on WI-38 (ratio of WI-38 IC50 values vs erlotinib), the “times safer against WI-38 than erlotinib” value was determined as 2.5 fold. The IC50 in the data set with MCF-7 (setting [3]) was found to be 22.7 µM. Also, in the data set with A549 (setting [4]), the half-inhibitory concentration (IC50) is 17.8 µM. Further, in the data set with A549 cells [2], the “Cell cycle distribution % G2/M” value was 38.61% and 38.61 ± 2.11 %; the “Cell cycle distribution %G1” value was 23.19% and 23.19 ± 2.18 %; the “Cell cycle distribution %S” value was 37.66% and 37.66 ± 4.19 %; the “Cell cycle distribution %Sub-G1” value was 0.54% and 0.54 ± 0.09%. The molecule also displayed an IC50 against EGFR^T790M of 204 nM. In addition, in the data set with BAX and Bcl-2 genes (control set to 1), the BAX/Bcl-2 ratio is 8.3 fold change and 8.35 ± 1.09 fold change; the “Gene expression BAX” value was 3 fold change and 2.97 ± 0.14 fold change; the “Gene expression Bcl-2” value is reported as 0.37 ± 0.06 fold change. Also, in the data set with BAX and Bcl-2 genes (vs untreated cells), the “downregulation of the Bcl-2 gene” value stood at 3 fold.
For the molecule `CC1CCc2c(sc3ncnc(Nc4ccccc4S(N)(=O)=O)c23)C1` (centres unmarked) [5e, 2-((7-Methyl-5,6,7,8-tetrahydrobenzo[4,5]thieno[2,3-d]pyrimidin-4-yl)amino)benzene sulphonamide], the IC50 in the data set with MCF-7 (setting [3]) was determined as 29.2 µM; in the data set on A549 (setting [4]), 19.9 µM.

Values taken from article PMC10251802 (Journal of Enzyme Inhibition and Medicinal Chemistry, 2023).
